{
  "source": "ChEMBL document CHEMBL1240369",
  "about": "“Antiviral efficacy of the novel compound BIT225 against HIV-1 release from human macrophages” (Antimicrob Agents Chemother, 2010)",
  "key": {"[1]": {"experiment": "(§1) Inhibition of Vpu ion channel in HIV1 Ba-L in human MDM assessed as inhibition of vrius release", "set-up": "species or system Human immunodeficiency virus 1", "method_in_brief": "(§2)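 Day 14 MDM were infected with HIV-1 Ba-L for 3 h, washed three times and cultured with compound from 10 to 0 μM (0 μM containing matched DMSO). Day 7 supernatants were assayed for RT activity and converted to percent of virus control. EC50 came from nonlinear regression; n = 6 experiments, each in triplicate.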"}, "[2]": {"tested_on": "Human immunodeficiency virus 1", "experiment": "as §1", "method_in_brief": "as §2"}, "[3]": {"experiment": "Inhibition of Vpu ion channel in HIV1 98IN017 in human MDM assessed as inhibition of vrius release", "set-up": "species or system Human immunodeficiency virus 1"}, "[4]": {"experiment": "Inhibition of Vpu ion channel in HIV1 5705.72 in human MDM assessed as inhibition of vrius release", "set-up": "species or system Human immunodeficiency virus 1"}, "[5]": {"experiment": "Inhibition of Vpu ion channel in HIV1 1064.52 in human MDM assessed as inhibition of vrius release", "set-up": "species or system Human immunodeficiency virus 1"}, "[6]": {"experiment": "Inhibition of Vpu ion channel in HIV1 MDR3761 in human MDM assessed as inhibition of vrius release", "set-up": "species or system Human immunodeficiency virus 1"}, "[7]": {"experiment": "Selectivity index, ratio of TC50 for human MDM cells to EC50 for HIV1 G-92NG003-G3 infected in human MDM cells", "assay_type": "toxicity, cell-based", "conditions": "read-out: Selectivity Index"}, "[8]": {"experiment": "Selectivity index, ratio of TC50 for human MDM cells to EC50 for HIV1 92TH001 infected in human MDM cells", "assay_type": "toxicity, cell-based", "conditions": "read-out: Selectivity Index"}, "[9]": {"experiment": "Selectivity index, ratio of TC50 for human MDM cells to EC50 for HIV1 92UG029 infected in human MDM cells", "assay_type": "toxicity, cell-based", "conditions": "read-out: Selectivity Index"}, "MDM [10]": {"tested_on": "MDM", "experiment": "Inhibition of Vpu ion channel in 0.01 MOI HIV1 Ba-L infected in 7 days differentiated human MDM cells assessed as number of gag copy", "assay_type": "cell-based", "conditions": "Human immunodeficiency virus 1", "method_in_brief": "(§3)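 MDM differentiated for 7, 10 or 14 days were infected with HIV-1 Ba-L across a range of MOIs, washed three times with PBS and cultured 7 days with 10 μM compound or equal-volume DMSO. On day 7 postinfection, supernatant RT activity was measured (and infectivity on TZM-bl cells). Cell lysates went to real-time PCR for LTR-gag DNA, normalised to albumin copies.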"}, "MDM [11]": {"tested_on": "MDM", "experiment": "Inhibition of Vpu ion channel in 0.01 MOI HIV1 Ba-L infected in 10 days differentiated human MDM cells assessed as number of gag copy", "assay_type": "cell-based", "conditions": "Human immunodeficiency virus 1", "method_in_brief": "as §3"}, "MDM [12]": {"tested_on": "MDM", "experiment": "Inhibition of Vpu ion channel in 0.05 MOI HIV1 Ba-L infected in 10 days differentiated human MDM cells assessed as number of gag copy", "assay_type": "cell-based", "conditions": "Human immunodeficiency virus 1", "method_in_brief": "as §3"}, "MDM [13]": {"tested_on": "MDM", "experiment": "Inhibition of Vpu ion channel in 0.001 to 3 MOI HIV1 Ba-L infected in 7-14 days differentiated human MDM cells assessed as virus inhibition rate measured after 7 days", "assay_type": "cell-based", "conditions": "Human immunodeficiency virus 1", "method_in_brief": "as §3"}, "MDM [14]": {"tested_on": "MDM", "experiment": "Inhibition of Vpu ion channel in 0.01 MOI HIV1 Ba-L infected in 10 days differentiated human MDM cells assessed as viral inhibition by TZM-bl infectivity assay", "assay_type": "cell-based", "conditions": "Human immunodeficiency virus 1", "method_in_brief": "as §3"}, "MDM [15]": {"tested_on": "MDM", "experiment": "Inhibition of Vpu ion channel in 0.001 MOI HIV1 Ba-L infected in 14 days differentiated human MDM cells assessed as viral inhibition by TZM-bl infectivity assay", "assay_type": "cell-based", "conditions": "Human immunodeficiency virus 1", "method_in_brief": "as §3"}, "MDM [16]": {"tested_on": "MDM", "experiment": "Inhibition of Vpu ion channel in 0.05 MOI HIV1 Ba-L acutely infected in 14 days differentiated human MDM cells assessed as viral release after 7 days relative to control", "assay_type": "cell-based", "conditions": "Human immunodeficiency virus 1", "method_in_brief": "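Day 14 MDM were acutely infected with HIV-1 Ba-L at MOI 0.05 for 3 h, washed three times with PBS, then cultured a further 7 days in DMEM10+ with 10 μM compound or equal DMSO. Virus release was measured as supernatant RT activity on day 21 of culture, relative to DMSO controls.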"}, "MDM [17]": {"tested_on": "MDM", "experiment": "Inhibition of Vpu ion channel in 0.05 MOI HIV1 Ba-L chronically infected in 10-14 days differentiated human MDM cells assessed as viral inhibition after 1 day relative to control", "assay_type": "cell-based", "conditions": "Human immunodeficiency virus 1", "method_in_brief": "(§4)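 Chronic infection model: MDM were incubated with HIV-1 Ba-L for 3 h and left 7 days unwashed, then washed three times and given a single 10 μM dose (DMSO control). Supernatants were sampled routinely for RT activity. In the washout arm, compound was removed and cells kept drug-free for an additional 20 days.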"}, "MDM [18]": {"tested_on": "MDM", "experiment": "Inhibition of Vpu ion channel in 0.05 MOI HIV1 Ba-L chronically infected in 10-14 days differentiated human MDM cells assessed as viral inhibition after 5 days post treatment relative to control", "assay_type": "cell-based", "conditions": "Human immunodeficiency virus 1", "method_in_brief": "as §4"}, "MDM [19]": {"tested_on": "MDM", "experiment": "Inhibition of Vpu ion channel in 0.05 MOI HIV1 Ba-L chronically infected in 7-14 days differentiated human MDM cells assessed as viral inhibition at 10 uM after 7 days post treatment measured after 20 days drug washout period", "assay_type": "cell-based", "conditions": "Human immunodeficiency virus 1", "method_in_brief": "as §4"}, "MDM [20]": {"tested_on": "MDM", "experiment": "Inhibition of Vpu ion channel activity in 0.05 MOI HIV1 Ba-L chronically infected in 7-14 days differentiated human MDM cells assessed as viral inhibition measured after 7 days", "assay_type": "cell-based", "conditions": "Human immunodeficiency virus 1", "method_in_brief": "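Day 14 MDM from 3 seronegative donors were infected with HIV-2, or with HIV-1 Ba-L as a positive control, at MOI 0.05 for 7 days. Cells were then washed free of extracellular virus and cultured ± 10 μM compound for a further 7 days. Day 28 supernatants were assayed for RT activity by chemiluminescent ELISA, with recombinant RT as the standard.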"}, "[21]": {"tested_on": "Human immunodeficiency virus 2", "experiment": "Antiviral activity against 0.05 MOI HIV2 cytopathic strain chronically infected in 7-14 days differentiated human MDM cells assessed as viral inhibition measured after 7 days", "assay_type": "functional", "method_in_brief": "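Day 14 MDM from three seronegative donors were infected at MOI 0.05 for 7 days, then washed free of extracellular virus. Cultures then ran a further 7 days with or without 10 μM BIT225, from day 21. Day 28 supernatants were assayed by RT activity ELISA. Percent inhibition was taken versus untreated controls, as mean of three donors.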"}, "[22]": {"tested_on": "Human immunodeficiency virus 1", "experiment": "Antiviral activity against HIV1 Ba-L in human MDM assessed as inhibition integration of virus to host cell genome at 0.3125 to 10 uM", "assay_type": "functional, organism-based"}, "[23]": {"tested_on": "Human immunodeficiency virus 1", "experiment": "Antiviral activity against HIV1 Ba-L in human MDM assessed as inhibition integration of virus to host cell genome at 100 nM", "assay_type": "functional, organism-based"}, "[24]": {"tested_on": "Human immunodeficiency virus 1", "experiment": "Antiviral activity against HIV1 Ba-L […] assessed as inhibition integration of virus to host cell genome at 10 uM", "assay_type": "functional", "set-up": "scale not given: the % may be the effect or the level left", "method_in_brief": "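Run in TZM-bl indicator cells (HIV-1 integration activates luciferase), not MDM, infected with HIV-1Ba-L in the presence of BIT225 across 0.3125 to 10 μM. Lysates were given luciferin and light was read on an illuminometer. Percent inhibition of integration was taken relative to DMSO-treated control. Data are from three separate experiments.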"}, "[25]": {"molecular_target": "Protease (Human immunodeficiency virus 1) (UniProt Q9YQ12)", "sequence (Q9YQ12 as listed by the source)": "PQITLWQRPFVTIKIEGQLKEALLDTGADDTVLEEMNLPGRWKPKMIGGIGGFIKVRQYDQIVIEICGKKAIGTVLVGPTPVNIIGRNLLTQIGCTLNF", "experiment": "Inhibition of HIV1 protease assessed as substrate cleavage at 100 uM by cell free assay", "method_in_brief": "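Cell-free fluorometric protease assay: compound (1–100 μM) was premixed with 2 μM quenched HIV-1 protease substrate 1. Background fluorescence (ex 340/em 490 nm) was read every 5 s for 5 min. HIV-1 protease was then added at 1.5% and cleavage followed for a further 5 min. LPV and EFV served as controls.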"}, "PM1": {"tested_on": "PM1", "experiment": "Inhibition of Vpu ion channel in 0.05 MOI HIV1 NL4-3 infected in PM1 cells assessed as viral inhibition measured at 10 uM after 7 days by […]", "conditions": "Human immunodeficiency virus 1"}},
  "note": "Active and inactive are the calls of the source. The calls are words filed in the database; no cut-off is given here.",
  "data": [
    {"compound": "Cn1cc(-c2cccc3cc(C(=O)NC(=N)N)ccc23)cn1", "values": [
      {"measurement": "EC50", "setting": "[1]", "value": 2.25, "unit": "µM"},
      {"measurement": "Activity", "setting": "[2]", "value": "Dose-dependent effect"},
      {"measurement": "EC50", "setting": "[3]", "value": 42.2, "unit": "µM"},
      {"measurement": "EC50", "setting": "[4]", "value": 5.1, "unit": "µM"},
      {"measurement": "EC50", "setting": "[5]", "value": 2.7, "unit": "µM"},
      {"measurement": "EC50", "setting": "[6]", "value": 5.1, "unit": "µM"},
      {"measurement": "selectivity ratio", "setting": "[7]", "value": 131},
      {"measurement": "selectivity ratio", "setting": "[8]", "value": 140},
      {"measurement": "selectivity ratio", "setting": "[9]", "value": 14},
      {"measurement": "Activity", "setting": "MDM [10]", "value": 1160},
      {"measurement": "Activity", "setting": "MDM [11]", "value": 1380},
      {"measurement": "Activity", "setting": "MDM [12]", "value": "Active"},
      {"measurement": "Activity", "setting": "MDM [13]", "value": "Active"},
      {"measurement": "inhibition", "setting": "MDM [14]", "value": 90.4, "unit": "%"},
      {"measurement": "inhibition", "setting": "MDM [15]", "value": 90.3, "unit": "%"},
      {"measurement": "inhibition", "setting": "MDM [16]", "value": 38, "unit": "%"},
      {"measurement": "inhibition", "setting": "MDM [17]", "value": 60.7, "unit": "%"},
      {"measurement": "inhibition", "setting": "MDM [18]", "value": 91.5, "unit": "%"},
      {"measurement": "Activity", "setting": "MDM [19]", "value": "inactive"},
      {"measurement": "inhibition", "setting": "MDM [20]", "value": 66.6, "unit": "%"},
      {"measurement": "inhibition (INH)", "setting": "[21]", "value": 6.1, "unit": "%"},
      {"measurement": "Activity", "setting": "[22]", "value": "inactive"},
      {"measurement": "Activity", "setting": "[23]", "value": "Active"},
      {"measurement": "Activity", "setting": "[24]", "value": 6, "unit": "%"},
      {"measurement": "Activity", "setting": "[25]", "value": "inactive"},
      {"measurement": "inhibition", "setting": "PM1", "value": 21, "unit": "%"}
    ]}
  ]
}
